From article PMC8054679 (Analytical biochemistry, 2020)
Entries after “also recorded” stand apart in the source; their conditions may differ.

What was measured:
[1] = tested on: Hsp70-CHIP interaction (myc-LgBiT-IEEVD / SmBiT-CHIP-FLAG); format: cell-based; settings: for effect on NanoBiT luminescence, single dose: 5 μM, 6 hours, mean ± SD (n=3)
Outline: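 Stable reporter cells induced overnight with dox 100 μg/mL in 96-well plates. Peptides (DMSO-dissolved) given at 10 µM for 1 h; small-molecule inhibitors given at 5 µM for 6 h. Live-cell substrate added in Opti-Mem, 5 min dark at room temperature, then read at 500 ms integration. Uninduced background subtracted; normalized to DMSO control as percent; mean ± SD, n=3.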

[2] = tested on: NanoBiT reporter components (myc-LgBiT-IEEVD, SmBiT-CHIP-FLAG); test: Western blot of lysate protein levels: NanoBiT reporter components; format: cell-based; settings: anti-myc or anti-FLAG
[3] = tested on: dox-inducible NanoBiT reporter in NanoBiT cells; test: NanoBiT luminescence assay of dox-dependence and signal stability; format: cell-based; settings: dox 100 μg/mL, 24 hours
Outline: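 HEK293 Flp-In T-REx cells electroporated with a bicistronic myc-LgBiT-IEEVD/SmBiT-CHIP-FLAG vector plus pOG44, selected with 100 µg/mL hygromycin, and cloned. Cells cultured in 96-well plates ±dox 100 μg/mL for 24 h. Live-cell furimazine substrate added in Opti-Mem, 5 min dark at room temperature, then read at 500 ms integration. Uninduced-cell background subtracted; mean ± SD, n=3.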

Hsp70 = test: Western blot of lysate protein levels: Hsp70; format: cell-based; settings: compared to vehicle; western blot of treated NanoBiT cells
Outline: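 Reporter cells dox-induced overnight, then given test compound for 6 h. Inputs denatured 5 min at 95 °C. Blots blocked 1 h, primary antibody 1:1000 overnight at 4 °C, secondary 1:10000 for 1 h.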

CHIP TPR domain = settings: cited from earlier work

R9-LWWPD
reduction of NanoBiT luminescence ([1]; 10 μM peptide, 1 hour, normalized to DMSO control, n=3): approximately 40%
effect on NanoBiT luminescence, peptides, single dose ([1]; 10 μM, 1 hour, percent of DMSO control, n=3): cell active inhibitor

C[C@H]1c2cccc(O)c2C(=O)C2=C(O)[C@]3(O)C(=O)C(C(N)=O)=C(O)[C@@H](N(C)C)[C@@H]3[C@@H](O)[C@@H]21 [dox, doxycycline]
stability/expression of NanoBiT reporter components [2]: both reporter components were expressed in response to dox, with little background
luminescence with dox ([3]; mean ± SD (n=3)): 47300 ± 1270 RLU
fold increase of luminescence compared to control without dox ([3]; n=3): 31 fold

CCn1c(=O)/c(=C2\SCCN2C)s/c1=C\c1scc[n+]1Cc1ccccc1.[Cl-] [JG-258]
effect on NanoBiT luminescence, single dose ([1]; percent of DMSO control): but not an inactive control, JG-258, reduced luminescence

CCn1c(=O)/c(=C2\Sc3cc(Cl)ccc3N2C)s/c1=C\c1scc[n+]1Cc1ccccc1.[Cl-] [JG-98]
stability/expression of NanoBiT reporter components [2]: partially destabilized both components of the NanoBiT reporter
effect on NanoBiT luminescence, single dose ([1]; percent of DMSO control): reduced luminescence

CO[C@H]1/C=C\C=C(/C)C(=O)NC2=CC(=O)C(NCCN(C)C)=C(C[C@@H](C)C[C@H](OC)[C@H](O)[C@@H](C)/C=C(\C)[C@@H]1OC(N)=O)C2=O [17-DMAG, 17-dimethylaminoethylamino-17-demethoxygeldanamycin]
effect on NanoBiT luminescence, single dose ([1]; percent of DMSO control): reduced the luminescence
total abundance of Hsp70 in the lysate (Hsp70): increased the total abundance of Hsp70 in the lysate; also recorded: induces Hsp70 levels

Ac-LWWPD
efficacy in the NanoBiT assay ([1]; discussion statement, peptide without CPP): no efficacy
affinity for CHIP in vitro (CHIP TPR domain; in vitro, see Figure 1 (FP, adapted from ref 21)): sub-micromolar affinity

LWWPD
binding to CHIP's purified TPR domain relative to IEEVD (CHIP TPR domain; FP, peptide in vitro, fold better than IEEVD): at least 10 fold
